Measurements taken from ChEMBL document CHEMBL4257574, “Structure-guided design and synthesis of isoflavone analogs of GW4064 with potent lipid accumulation inhibitory activities” (Bioorg Med Chem Lett, 2018).
Activity calls are given as the source filed them. No cut-off for these calls is given here.

What was measured:
3T3-L1 [1] = experiment: Reduction in lipid accumulation in mouse 3T3L1 cells at 10 uM by Oil Red O staining-based absorbance method relative to control; assay type: functional
Procedure, shortened: (§1)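 3T3-L1 preadipocytes differentiated to mature adipocytes, then treated with compound (screen at 10 μM; concentration series 10, 20, 40, 80 μM). Lipid stained with Oil Red O, dye extracted and absorbance read at 492 nm; microscopic images also taken. Compared with vehicle; mean ± SD of two independent experiments.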

3T3-L1 [2] = experiment: Cytotoxicity against mouse 3T3L1 cells assessed as effect on cell viability at 10 uM after 48 hrs by MTT assay; assay type: cell-based; settings: 3t3-l1, 48 h
Procedure, shortened: (§2)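 3T3-L1 preadipocytes incubated 48 h with 5, 10, 20 or 40 μM compound; viability read by MTT assay against 0.1% DMSO-treated control cells. Mean ± SD of three independent experiments.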

3T3-L1 [3] = experiment: Cytotoxicity against mouse 3T3L1 cells assessed as reduction in cell viability at 40 uM after 48 hrs by MTT assay; assay type: cell-based; settings: 3t3-l1, 48 h; procedure, shortened: as §2
3T3-L1 [4] = experiment: Increase in cell viability of mouse 3T3L1 cells at 5 uM after 48 hrs by MTT assay; assay type: functional, cell-based; procedure, shortened: as §2
[5] = Hepatotoxicity in human HepG2 cells assessed as reduction in cell viability at 80 uM; assay type: toxicity, cell-based; settings: hepg2, 80 µM
HepG2 [6] = experiment: Up-regulation of FXR mRNA expression in human HepG2 cells at 10 uM by RT-PCR analysis; assay type: functional, cell-based
Procedure, shortened: (§3)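 HepG2 cells exposed to test agent at 10 μM; mRNA of FXR and FXR-regulated genes SHP, BSEP and SREBP-1c quantified by real-time PCR relative to vehicle. Mean ± SEM, n = 3.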

[7] = target: T1, Bile acid receptor (Homo sapiens) (UniProt Q96RI1); experiment: Agonist activity against FXR in human HepG2 cells assessed as down regulation of SREBP-1c mRNA expression at 10 uM by RT-PCR analysis; assay type: cell-based; procedure, shortened: as §3
T1 sequence (whole entry): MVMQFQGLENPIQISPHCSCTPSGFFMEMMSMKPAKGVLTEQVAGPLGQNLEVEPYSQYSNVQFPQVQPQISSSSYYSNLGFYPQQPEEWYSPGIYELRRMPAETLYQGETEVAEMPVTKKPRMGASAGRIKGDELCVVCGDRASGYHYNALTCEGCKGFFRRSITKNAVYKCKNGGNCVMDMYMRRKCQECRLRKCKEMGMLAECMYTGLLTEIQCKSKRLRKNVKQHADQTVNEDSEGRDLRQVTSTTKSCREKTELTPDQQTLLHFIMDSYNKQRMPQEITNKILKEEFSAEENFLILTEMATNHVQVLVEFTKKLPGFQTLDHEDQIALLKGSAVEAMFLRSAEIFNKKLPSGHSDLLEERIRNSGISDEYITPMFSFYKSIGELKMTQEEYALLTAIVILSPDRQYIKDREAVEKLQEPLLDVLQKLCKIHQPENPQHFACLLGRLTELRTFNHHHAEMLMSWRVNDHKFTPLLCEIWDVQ

[8] = target: T1, Bile acid receptor (Homo sapiens); experiment: Agonist activity against FXR in human HepG2 cells assessed as up-regulation of BSEP mRNA expression at 10 uM by RT-PCR analysis; assay type: cell-based; procedure, shortened: as §3
3T3-L1 [9] = experiment: Reduction in lipid accumulation in mouse 3T3L1 cells by Oil Red O staining-based absorbance method; assay type: functional, cell-based; procedure, shortened: as §1
[10] = target: T1, Bile acid receptor (Homo sapiens); experiment: Transactivation of FXR (unknown origin) at 10 uM by cell-based dual luciferase reporter gene assay
Procedure, shortened: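 Cell-based FXR transactivation measured with a dual-luciferase reporter system; cells exposed to 10 μM compound. Mean ± SEM, n = 3.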

3T3-L1 [11] = experiment: Reduction in lipid accumulation in mouse 3T3L1 cells at 10 to 80 uM by Oil Red O staining-based microscopic analysis; assay type: functional, cell-based; procedure, shortened: as §1
HepG2 [12] = experiment: Induction of cell proliferation in human HepG2 cells at <20 uM; assay type: functional, cell-based
[13] = target: T1, Bile acid receptor (Homo sapiens); experiment: Agonist activity against FXR in human HepG2 cells assessed as up-regulation of SHP mRNA expression at 10 uM by RT-PCR analysis; assay type: cell-based; procedure, shortened: as §3
3T3-L1 [14] = experiment: Reduction in lipid accumulation in mouse 3T3L1 cells at 80 uM by Oil Red O staining-based absorbance method relative to control; assay type: functional; parameters: scale not given: the % may be the effect or the level left; procedure, shortened: as §1

Compound	Activity (3T3-L1 [1])	Activity (3T3-L1 [2])	Activity (3T3-L1 [3])	also measured
CCNC(=O)c1ccc(-c2coc3cc(OCc4c(-c5c(Cl)cccc5Cl)noc4C(C)C)ccc3c2=O)cc1	Active	Non-Toxic	Non-Toxic	–
CNC(=O)c1ccc(-c2coc3cc(OCc4c(-c5c(Cl)cccc5Cl)noc4C(C)C)ccc3c2=O)cc1	Active	Non-Toxic	Non-Toxic	–
CCOC(=O)COc1ccc(-c2coc3cc(OCc4c(-c5c(Cl)cccc5Cl)noc4C(C)C)ccc3c2=O)cc1	Active	Non-Toxic	Non-Toxic	–
COc1ccc(-c2coc3cc(OCc4c(-c5c(Cl)cccc5Cl)noc4C(C)C)ccc3c2=O)cc1	Active	Non-Toxic	Non-Toxic	–
COC(=O)c1ccc(-c2coc3cc(OCc4c(-c5c(Cl)cccc5Cl)noc4C(C)C)ccc3c2=O)cc1	Active	Non-Toxic	Non-Toxic	–
CC(C)c1onc(-c2c(Cl)cccc2Cl)c1COc1ccc2c(=O)c(-c3ccc(C(=O)O)cc3)coc2c1	Active	Non-Toxic	Non-Toxic	–
CC(C)c1onc(-c2c(Cl)cccc2Cl)c1COc1ccc2c(=O)c(-c3ccc([N+](=O)[O-])cc3)coc2c1	Active	Non-Toxic	Non-Toxic	–
CC(C)c1onc(-c2c(Cl)cccc2Cl)c1COc1ccc2c(=O)c(-c3ccc(F)cc3)coc2c1	–	Non-Toxic	Non-Toxic	–
CC(C)c1onc(-c2c(Cl)cccc2Cl)c1COc1ccc2c(=O)c(-c3ccc(C(=O)NC4CC4)cc3)coc2c1	Active	Non-Toxic	Non-Toxic	Activity (3T3-L1 [4]): Active
CC(C)c1onc(-c2c(Cl)cccc2Cl)c1COc1ccc2c(=O)c(-c3ccc(OCC(=O)O)cc3)coc2c1	Active	Non-Toxic	Non-Toxic	–
CC(C)c1onc(-c2c(Cl)cccc2Cl)c1COc1ccc2c(=O)c(-c3ccc(C(=O)N(C)C)cc3)coc2c1	Active	Non-Toxic	Non-Toxic	Activity [5]: Non-Toxic; Activity (HepG2 [6]): Active; Activity [7]: Active; Activity [8]: Active; Activity (3T3-L1 [9]): Dose-dependent effect; Activity [10]: Active; Activity (3T3-L1 [11]): Active; Activity (HepG2 [12]): Active; Activity [13]: Active; Activity (3T3-L1 [14]): >50%
CC(C)c1onc(-c2c(Cl)cccc2Cl)c1COc1ccc2c(=O)c(-c3ccc(O)cc3)coc2c1	Active	Non-Toxic	Toxic	–
CC(C)c1onc(-c2c(Cl)cccc2Cl)c1COc1ccc(/C=C/c2cccc(C(=O)O)c2)c(Cl)c1	Active	Non-Toxic	–	Activity [10]: Active
